Data published in paper PMC4196235 (mBio, 2014).
≈ marks a conversion by molar mass, not a printed value.

Key:
[1] = system: hybrid bacterial ribosomes carrying the mitochondrial A site; assay: cell-free translation assay, mitochondrial hybrid ribosomes; assay type: biochemical, Homo sapiens; details: firefly luciferase synthesis, mean ± SD, triplicate
Method in brief: (§1)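 Hybrid 70S ribosomes purified from recombinant Mycobacterium smegmatis strains derived from a ΔrrnB single-rRNA-operon strain. Reactions contained 0.25 µM ribosomes, 4 µg firefly luciferase mRNA, 40% (vol/vol) M. smegmatis S100 extract, 200 µM amino acids and 0.4 mg/ml tRNAs, with S30 premix as energy source. Serially diluted test compound added; 37°C for 35 min, stopped on ice. Luciferase luminescence read; IC50 from dose-response curves; mean ± SD, triplicate.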

[2] = system: hybrid bacterial ribosomes carrying the mitochondrial mutant A1555G deafness A site; assay: cell-free translation assay, mitochondrial deafness hybrid ribosomes; assay type: biochemical, Homo sapiens; details: firefly luciferase synthesis, mean ± SD, triplicate
Method in brief: as §1

[3] = system: hybrid bacterial ribosomes carrying the cytoplasmic A site; assay: cell-free translation assay, cytosolic hybrid ribosomes; assay type: biochemical, Homo sapiens; details: firefly luciferase synthesis, mean ± SD, triplicate
Method in brief: as §1

[4] = system: rabbit reticulocyte ribosomes; assay: in vitro translation in rabbit reticulocyte lysate; assay type: biochemical; details: firefly luciferase synthesis, mean ± SD, triplicate
Method in brief: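 Cell-free translation in rabbit reticulocyte lysate with firefly luciferase mRNA and serially diluted test compound. Incubated 37°C for 35 min, stopped on ice, then luciferase luminescence measured. IC50 is the concentration halving functional luciferase synthesis, taken from dose-response curves; mean ± SD, triplicate.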

outer hair cells = assay: quantification of outer hair cell loss in cochlear surface preparations; assay type: in vivo; details: guinea pig, 140 mg/kg, 14 days
Method in brief: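 Guinea pigs dosed subcutaneously once daily for 14 days. After the final ABR (3 weeks post-treatment), cochleae were split into apical, middle and basal segments. Segments were permeabilized in 3% Triton X-100 for 30 min at RT, washed in PBS and stained with rhodamine phalloidin (1:100) for 1 h at RT. Consecutive 0.19-mm fields from the apex were scored blind for missing outer hair cells against a normative database.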

[5] = general toxicity in the guinea pig chronic ototoxicity study; assay type: in vivo
Method in brief: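 Male Hartley guinea pigs, about 200 g initially, acclimated 1 week. […] Animals were followed for death and body weight through the study, which included ABR testing before treatment and 3 weeks after treatment ended.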

[6] = system: recombinant bacterial ribosomes with point mutation G1491C in the A site; assay: cell-free ribosomal translation assay, G1491C mutant; assay type: biochemical, Mycobacterium smegmatis
Method in brief: (§2)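 Purified 70S hybrid ribosomes, wild-type or carrying the single A-site point mutation, came from M. smegmatis strains with a single rRNA operon. Each was translated with firefly luciferase mRNA, 40% (vol/vol) M. smegmatis S100 extract, amino acids, 0.4 mg/ml tRNAs and S30 premix energy, plus serially diluted test compound, for 35 min at 37°C. Luciferase luminescence gave IC50s (triplicate means ± SD), expressed as mutant/wild-type IC50 ratio.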

[7] = system: recombinant bacterial ribosomes with point mutation A1408G in the A site; assay: cell-free ribosomal translation assay, A1408G mutant; assay type: biochemical, Mycobacterium smegmatis
Method in brief: as §2

[8] = system: mitochondrial hybrid ribosomes; assay: ribosomal damage index; assay type: biochemical, Homo sapiens; details: 1/IC50 × misreading at IC50/misreading in the absence of the drug × 100
Method in brief: (§3)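 Misreading gain-of-function assay: firefly luciferase mRNA with His245 CAC replaced by near-cognate Arg245 CGC, alongside wild-type firefly mRNA, translated in vitro with renilla luciferase mRNA as internal control. Misreading is the mutant firefly/renilla ratio relative to the wild-type firefly/renilla ratio.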

[9] = system: mitochondrial A1555G mutant hybrid ribosomes; assay: ribosomal damage index, mitochondrial A1555G mutant hybrid; assay type: biochemical, Homo sapiens; details: 1/IC50 × misreading at IC50/misreading in the absence of the drug × 100
Method in brief: as §3

[10] = system: cytosolic hybrid ribosomes; assay: ribosomal damage index, cytosolic hybrid; assay type: biochemical, Homo sapiens; details: 1/IC50 × misreading at IC50/misreading in the absence of the drug × 100
Method in brief: as §3

[11] = system: rabbit reticulocyte ribosomes; assay: ribosomal damage index, native cytosolic eukaryotic ribosomes; assay type: biochemical; details: 1/IC50 × misreading at IC50/misreading in the absence of the drug × 100
Method in brief: as §3

[12] = system: Staphylococcus aureus (MRSA) isolates; assay: MIC by broth microdilution, clinical isolates; assay type: cell-based
Method in brief: (§4)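 Clinical isolates from a university diagnostic microbiology department. MIC determined by broth microdilution in microtiter plates, incubated overnight.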

[13] = system: Escherichia coli isolates; assay: MIC by broth microdilution, clinical isolates; assay type: cell-based
Method in brief: as §4

S. aureus MRSA AG041 = assay: neutropenic murine model of Staphylococcus aureus septicemia; assay type: in vivo; details: at the highest dose tested; subcutaneous (Fig. 2C and F)

NC[C@@H]1O[C@H](O[C@H]2[C@@H](O)[C@H](O[C@@H]3[C@@H](O)[C@H](N)C[C@H](N)[C@H]3O[C@H]3O[C@H](CO)C[C@H](O)[C@H]3N)O[C@@H]2CO)[C@H](N)[C@@H](O)[C@@H]1O [4′ Deoxy paromomycin]
IC50 with eukaryotic A sites in the ribosome: Mitochondrial wild-type [1]: 74.1 ± 12.4 mg/L | IC50 with eukaryotic A sites in the ribosome: Mitochondrial mutant A1555G [2]: 24.2 ± 10.5 mg/L | IC50 with eukaryotic A sites in the ribosome: Cytosolic wild-type [3]: 28.4 ± 13.8 mg/L | IC50 with eukaryotic A sites in the ribosome: Rabbit reticulocytes [4]: 17.3 ± 4.2 mg/L

NC[C@@H]1O[C@H](O[C@H]2[C@@H](O)[C@H](O[C@@H]3[C@@H](O)[C@H](N)C[C@H](N)[C@H]3O[C@H]3O[C@@H]4CO[C@@H](CCc5ccccc5)O[C@H]4[C@H](O)[C@H]3N)O[C@@H]2CO)[C@H](N)[C@@H](O)[C@@H]1O [4′,6′-O-(3-Phenylpropylidene) paromomycin]
IC50 with eukaryotic A sites in the ribosome: Mitochondrial wild-type [1]: 305.7 ± 74.1 mg/L | IC50 with eukaryotic A sites in the ribosome: Mitochondrial mutant A1555G [2]: 126.9 ± 54.4 mg/L | IC50 with eukaryotic A sites in the ribosome: Cytosolic wild-type [3]: 150.5 ± 28.0 mg/L

NCC1OC(OC2C(CO)OC(OC3C(O)C(N)CC(N)C3OC3OC(CO)C(OCCCc4ccccc4)C(O)C3N)C2O)C(N)C(O)C1O (stereo not shown) [4′-O-(3-Phenylpropyl) paromomycin]
IC50 with eukaryotic A sites in the ribosome: Mitochondrial wild-type [1]: 49.85 ± 15.39 mg/L | IC50 with eukaryotic A sites in the ribosome: Mitochondrial mutant A1555G [2]: 105.68 ± 39.23 mg/L | IC50 with eukaryotic A sites in the ribosome: Cytosolic wild-type [3]: 268.57 ± 54.97 mg/L

CNC(C)C1CCC(N)C(OC2C(N)CC(N)C(OC3OCC(C)(O)C(NC)C3O)C2O)O1 (stereo not shown) [Gentamicin]
loss of outer hair cells in cochleae (outer hair cells): steep rise of hair cell loss from the middle cochlea to complete loss at the base | loss of outer hair cells in cochleae (outer hair cells; listed as gentamicin): extensive loss of outer hair cells | signs of general toxicity ([5]; doses below 160 mg/kg): significant weight loss | signs of general toxicity ([5]; doses exceeding 160 mg/kg): death

NC[C@@H]1O[C@H](O[C@H]2[C@@H](O)[C@H](O[C@@H]3[C@@H](O)[C@H](N)C[C@H](N)[C@H]3O[C@H]3O[C@H](CO)[C@@H](O)[C@H](O)[C@H]3N)O[C@@H]2CO)[C@H](N)[C@@H](O)[C@@H]1O [Paromomycin]
ratio of the IC50 for the C1491 mutant ribosomes to the IC50 for the wild-type ribosomes [6]: 520 | ratio of the IC50 for the G1408 mutant ribosomes to the IC50 for the wild-type ribosomes [7]: 13 | IC50 with eukaryotic A sites in the ribosome: Mitochondrial wild-type [1]: 50.66 ± 13.33 mg/L | IC50 with eukaryotic A sites in the ribosome: Mitochondrial mutant A1555G [2]: 5.77 ± 2.32 mg/L | IC50 with eukaryotic A sites in the ribosome: Cytosolic wild-type [3]: 9.89 ± 2.73 mg/L | IC50 with eukaryotic A sites in the ribosome: Rabbit reticulocytes [4]: 9.55 ± 4.94 mg/L | Ribosomal damage index: Mitochondrial wild-type [8]: 5.0 | Ribosomal damage index: Mitochondrial mutant A1555G [9]: 125.0 | Ribosomal damage index: Cytosolic wild-type [10]: 40.0 | Ribosomal damage index: Rabbit ribosomes [11]: 120.0 | MIC ([12]; S. aureus (MRSA) clinical isolate AG 038): 4 µg/mL (≈ 6.5 µM) | MIC ([12]; S. aureus (MRSA) clinical isolate AG 039): > 256 µg/mL | MIC ([12]; S. aureus (MRSA) clinical isolate AG 042): > 256 µg/mL | MIC ([12]; S. aureus (MRSA) clinical isolate AG 044): 4 to 8 µg/mL (≈ 6.5 to 13 µM) | MIC ([12]; S. aureus (MRSA) clinical isolate AG 045): 4 µg/mL (≈ 6.5 µM) | MIC ([13]; E. coli clinical isolate AG 001): 16 to 32 µg/mL (≈ 26 to 52 µM) | MIC ([13]; E. coli clinical isolate AG 002): 8 to 16 µg/mL (≈ 13 to 26 µM) | MIC ([13]; E. coli clinical isolate AG 003): 8 to 16 µg/mL (≈ 13 to 26 µM) | MIC ([13]; E. coli clinical isolate AG 055): 8 to 16 µg/mL (≈ 13 to 26 µM) | bacterial burden in the kidney (S. aureus MRSA AG041): below detectable limits
